Tests used:
[1] = target: 2-acylglycerol O-acyltransferase 2 (Homo sapiens, UniProt Q3SYC2); assay: Inhibition of N-terminal FLAG-tagged full-length human MGAT2 expressed in human FreeStyle 293-F cell membrane using 13Cx18oleoyl-CoA and 2-oleoyl-glycerol as substrate preincubated for 60 mins followed by substrate addition and measured after 30 mins by RapidFire mass spectrometric analysis; type: cell membranes
Summary of the method: (§1)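 FreeStyle293 cells transfected and harvested after 2 days; total membranes isolated by ultracentrifugation. Reaction started with 13C18 oleoyl-CoA and 2-oleoyl-glycerol (20 µM each), run 30 min at room temperature. Stopped with acetonitrile/formic acid containing 1,2-dioleoyl-glycerol; read by RapidFire/MS.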

[2] = target: CYP3A4 (Homo sapiens, UniProt P08684); assay: (§2) Time-dependent inhibition of CYP3A4 in human liver microsomes using testosterone as substrate assessed as remaining activity at 30 uM preincubated with compound in presence of NADPH-generating system followed by substrate addition by UPLC analysis relative to control; type: ADME, Microsome; conditions: human liver microsomes, probe testosterone, read-out: Activity
Summary of the method: (§3)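 Compound at 30 µM preincubated at 37 °C with human liver microsomes in pH 7.4 phosphate buffer plus an NADPH-generating system. CYP3A4 activity then measured as testosterone 6β-hydroxylation by UPLC, expressed as % of DMSO control. Remaining activity = preincubated activity ÷ non-preincubated activity × 100; n = 2.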

[3] = tested on: NIH3T3; assay: Cytotoxicity against BALB/c mouse 3T3 cells assessed as reduction in cell viability at 6.25 uM incubated for 1 hrs in absence of UV irradiation by Celltiter-Glo assay relative to control; type: toxicity, cell-based; conditions: nih3t3, 1 h
Summary of the method: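 BALB/c 3T3 cells seeded at 2.5 × 10^3 cells/well and grown 1 day. Compound at 6.25 µM in EBSS with 1 mM HEPES, preincubated 1 h. Plate kept dark (–UV) while the paired plate was irradiated. Medium replaced, cultured 24 h more. Viability read as cellular ATP by CellTiter-Glo, % of 1% DMSO control; n = 3, mean ± SD.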

[4] = 1-Octanol/aqueous buffer partition coefficient, logD of the compound at pH 7.4 by HPLC analysis; type: physicochemical
[5] = Metabolic stability in mouse liver microsomes assessed as intrinsic clearance at 1 uM incubated for 15 to 30 mins in presence of NADPH-generating system by LC/MS/MS analysis; type: ADME, Microsome; conditions: time 15-30 min, read-out: CLH
Summary of the method: (§4)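 Compound at 1 µM with 0.2 mg/mL liver microsomal protein in 50 mM phosphate buffer pH 7.4. Reaction started by NADPH-generating system (5 mM MgCl2, 5 mM glucose-6-phosphate, 0.5 mM β-NADP+, 1.5 U/mL G6PDH). Stopped with acetonitrile at 15 and 30 min and analysed by LC/MS/MS. Velocity taken as slope of concentration–time plot.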

[6] = Oral bioavailability in mouse at 1 mg/kg administered as cassette dose by LC/MS/MS analysis; type: ADME, organism-based; conditions: in vivo
Summary of the method: (§5)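 Non-fasted mice dosed by cassette, iv 0.1 mg/kg or po 1 mg/kg suspended in 0.5% methylcellulose aqueous solution; plasma obtained from blood by centrifugation, deproteinized with acetonitrile, and compound concentrations measured by LC/MS/MS.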

[7] = target: 2-acylglycerol O-acyltransferase 2 (Mus musculus, UniProt Q80W94); assay: Inhibition of N-terminal FLAG-tagged full-length mouse MGAT2 expressed in human FreeStyle 293-F cell membrane using 13Cx18oleoyl-CoA and 2-oleoyl-glycerol as substrate preincubated for 60 mins followed by substrate addition and measured after 30 mins by RapidFire mass spectrometric analysis; type: cell membranes; summary of the method: as §1
[8] = MRT in mouse at 1 mg/kg, po administered as cassette dose by LC/MS/MS analysis; type: ADME, organism-based; conditions: in vivo; summary of the method: as §5
[9] = Total clearance in mouse at 0.1 mg/kg, iv administered as cassette dose by LC/MS/MS analysis; type: ADME, organism-based; conditions: in vivo; summary of the method: as §5
[10] = AUC in mouse at 1 mg/kg, po administered as cassette dose by LC/MS/MS analysis; type: ADME, organism-based; conditions: in vivo; summary of the method: as §5
[11] = Permeability of compound at pH 7.4 by PAMPA assay; type: ADME; conditions: read-out: permeability
Summary of the method: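 Passive permeability measured by PAMPA at pH 7.4.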

[12] = Volume of distribution at steady state in mouse at 0.1 mg/kg, iv administered as cassette dose by LC/MS/MS analysis; type: ADME, organism-based; conditions: in vivo, read-out: Vdss; summary of the method: as §5
[13] = target: Cytochrome P450 3A4 (Homo sapiens, UniProt P08684); assay: as §2; type: ADME, Microsome; conditions: microsomes, 30 µM; summary of the method: as §3
[14] = Metabolic stability in human liver microsomes assessed as intrinsic clearance at 1 uM incubated for 15 to 30 mins in presence of NADPH-generating system by LC/MS/MS analysis; type: ADME, Microsome; conditions: time 15-30 min, read-out: CLH; summary of the method: as §4

Chain of 2-acylglycerol O-acyltransferase 2 (Homo sapiens, UniProt Q3SYC2) (Q3SYC2 whole entry): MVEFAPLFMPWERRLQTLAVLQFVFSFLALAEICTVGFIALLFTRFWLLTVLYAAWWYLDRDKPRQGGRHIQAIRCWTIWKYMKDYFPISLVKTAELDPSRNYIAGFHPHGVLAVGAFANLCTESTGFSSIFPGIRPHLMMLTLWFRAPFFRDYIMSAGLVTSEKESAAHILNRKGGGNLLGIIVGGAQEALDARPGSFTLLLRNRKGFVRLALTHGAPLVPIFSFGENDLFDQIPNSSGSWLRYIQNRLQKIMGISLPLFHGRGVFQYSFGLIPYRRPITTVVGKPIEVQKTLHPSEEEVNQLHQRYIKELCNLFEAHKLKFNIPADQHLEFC
Chain of CYP3A4 (P08684 whole entry): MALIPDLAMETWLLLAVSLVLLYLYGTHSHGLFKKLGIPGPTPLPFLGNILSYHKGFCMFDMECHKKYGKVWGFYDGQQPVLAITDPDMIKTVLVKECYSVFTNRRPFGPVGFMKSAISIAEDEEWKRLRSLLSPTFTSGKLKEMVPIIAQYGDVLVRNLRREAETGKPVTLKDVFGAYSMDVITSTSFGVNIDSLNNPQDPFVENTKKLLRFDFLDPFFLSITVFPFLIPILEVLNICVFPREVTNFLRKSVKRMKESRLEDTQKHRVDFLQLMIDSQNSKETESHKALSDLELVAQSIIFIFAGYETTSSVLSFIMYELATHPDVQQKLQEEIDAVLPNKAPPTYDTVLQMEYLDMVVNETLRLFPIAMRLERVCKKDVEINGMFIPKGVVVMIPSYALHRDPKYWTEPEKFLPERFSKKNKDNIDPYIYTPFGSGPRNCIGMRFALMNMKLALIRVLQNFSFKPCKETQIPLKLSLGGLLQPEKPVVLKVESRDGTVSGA
Chain of 2-acylglycerol O-acyltransferase 2 (Mus musculus, UniProt Q80W94) (Q80W94 whole entry): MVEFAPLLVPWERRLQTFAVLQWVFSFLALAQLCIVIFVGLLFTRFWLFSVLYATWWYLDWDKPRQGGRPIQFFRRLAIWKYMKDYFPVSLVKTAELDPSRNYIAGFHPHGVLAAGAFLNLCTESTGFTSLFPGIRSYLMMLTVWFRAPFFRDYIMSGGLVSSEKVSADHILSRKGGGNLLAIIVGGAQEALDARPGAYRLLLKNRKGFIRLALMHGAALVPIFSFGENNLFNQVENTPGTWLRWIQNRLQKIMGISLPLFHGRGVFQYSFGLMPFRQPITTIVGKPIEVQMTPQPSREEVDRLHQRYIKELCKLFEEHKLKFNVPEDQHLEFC
Chain of Cytochrome P450 3A4 (P08684 whole entry): as the sequence (P08684 whole entry) above

SMILES | IC50 [1] [nM] | activity at 30 µM [2] [%] | logD [4] | Activity [3] [%] | also measured
O=C1CCCN1c1cc(S(=O)(=O)Nc2ccc(F)cc2F)cc2c1N(C(=O)Nc1ccc(C(F)(F)F)cc1)CC2 | 3.4 | 43 |  |  | 
O=C1CCCN1c1cc(S(=O)(=O)Nc2c(F)cc(Cl)cc2F)cc2c1N(c1ncc(-c3ccc(C(F)(F)F)cc3F)cn1)CC2 | 0.42 |  | 4.1 | 98 | 
O=C1CCCN1c1cc(S(=O)(=O)Nc2c(F)cc(Cl)cc2F)cc2c1N(c1ncc(-n3ccc(C(F)(F)F)n3)cn1)CC2 | 8.2 |  | 3.1 | 105 | 
Cc1cc(C(F)(F)F)nn1-c1cnc(N2CCc3cc(S(=O)(=O)Nc4c(F)cc(Cl)cc4F)cc(N4CCCC4=O)c32)nc1 | 2.1 |  | 2.9 | 112 | microsomal CLint at 1 µM [5]: 27 µL/min/mg; bioavailability [6]: 52%; IC50 [7]: 1.1 nM; MRT [8]: 2.6 h; clearance [9]: 7.85 mL/min/kg; AUC [10]: 1120 ng·h/mL; Papp [11]: 18.5 ×10⁻⁶ cm/s; Vd [12]: 1.02 L/kg
O=C1CCCN1c1cc(S(=O)(=O)Nc2c(F)cc(Cl)cc2F)cc2c1N(c1ccc(-c3ccc(C(F)(F)F)cc3)cc1)CC2 | 0.25 |  | 4.5 | 95 | TDI [13]: Not Active
Cn1nc(C(F)(F)F)cc1-c1cnc(N2CCc3cc(S(=O)(=O)Nc4c(F)cc(Cl)cc4F)cc(N4CCNC4=O)c32)nc1 | 3.7 |  | 2.7 | 111 | microsomal CLint at 1 µM [5]: 33 µL/min/mg; bioavailability [6]: 16%; IC50 [7]: 1.9 nM; MRT [8]: 2.3 h; clearance [9]: 39.5 mL/min/kg; microsomal CLint at 1 µM [14]: 4 µL/min/mg; AUC [10]: 72 ng·h/mL; Papp [11]: 4 ×10⁻⁶ cm/s; Vd [12]: 1.96 L/kg
CC(=O)Nc1cc(S(=O)(=O)Nc2ccc(F)cc2F)cc2c1N(CCc1ccccc1)CC2 | 1 | 13 |  |  | 
O=C1CCCN1c1cc(S(=O)(=O)Nc2c(F)cc(Cl)cc2F)cc2c1N(c1ncc(-n3cc(C(F)(F)F)cn3)cn1)CC2 | 6.2 |  | 3.1 | 109 | 
O=C1CCCN1c1cc(S(=O)(=O)Nc2c(F)cc(Cl)cc2F)cc2c1N(c1ncc(-c3ccc(C(F)(F)F)cc3)cn1)CC2 | 0.69 |  | 3.8 | 105 | TDI [13]: Not Active

Now from value to compound, other results behind:

IC50 [1] [nM] | activity at 30 µM [2] [%] | logD [4] | SMILES | Activity [3] [%] | also measured
30 | 89 | 3.3 | O=C1CCCN1c1cc(S(=O)(=O)Nc2c(F)cc(Cl)cc2F)cc2c1N(C(=O)Nc1ccc(C(F)(F)F)cc1)CC2 |  | 
75 | 95 | 3.4 | O=C1CCCN1c1cc(S(=O)(=O)Nc2c(F)cc(F)cc2F)cc2c1N(C(=O)OC1CCN(CC(F)(F)C(F)(F)F)CC1)CC2 |  | 
42 | 93 | 4.1 | O=C1CCCN1c1cc(S(=O)(=O)Nc2ccc(C(F)(F)F)cc2F)cc2c1N(C(=O)OC1CCN(CC(F)(F)C(F)(F)F)CC1)CC2 |  | 
19 | 82 | 3.8 | O=C1CCCN1c1cc(S(=O)(=O)Nc2c(F)cc(Cl)cc2F)cc2c1N(C(=O)OC1CCN(CC(F)(F)C(F)(F)F)CC1)CC2 |  | 
4.1 | 59 | 3.7 | O=C1CCCN1c1cc(S(=O)(=O)Nc2ccc(F)cc2F)cc2c1N(C(=O)OC1CCN(CC(F)(F)C(F)(F)F)CC1)CC2 |  | 
